{"source": "PubChem BioAssay AID624466", "about": "(The Scripps Research Institute Molecular Screening Center, 2012)", "note": "“And” between values parts separate entries of the source, which are not always exact repeats. Identical values can stand only once. In all, about 360,000 compounds went through this assay and about 5,400 (1.5%) were called active. What follows is part of a selection rich in actives, with near analogues and random picks from the rest. Unmarked numbers belong to inactive results.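 Rule for the calls: active = inhibition above a per-plate cutoff, the mean inhibition of test compounds on that plate plus 3 SD (cut at about 49% in these data); inactive = the rest.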", "data": [{"molecular_target": "Trace amine-associated receptor 1 (Homo sapiens) (UniProt Q96RJ0)", "sequence (Q96RJ0 whole entry, looked up)": "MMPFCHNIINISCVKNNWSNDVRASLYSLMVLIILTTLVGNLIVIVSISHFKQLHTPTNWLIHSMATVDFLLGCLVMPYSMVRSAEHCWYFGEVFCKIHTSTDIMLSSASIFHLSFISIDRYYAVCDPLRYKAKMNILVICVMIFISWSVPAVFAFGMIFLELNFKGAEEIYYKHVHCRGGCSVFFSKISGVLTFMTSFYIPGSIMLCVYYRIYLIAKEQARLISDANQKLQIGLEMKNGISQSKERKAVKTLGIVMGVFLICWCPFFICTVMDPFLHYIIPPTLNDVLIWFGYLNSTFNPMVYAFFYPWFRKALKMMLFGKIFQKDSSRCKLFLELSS", "assay": "human TAAR1 antagonists, primary screen, Fluo-8 calcium fluorescence, CHO RD-HGA16 cells (AID 624466);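 note: 0% = DMSO plus EC80 beta-PEA response and 100% = DMSO alone without agonist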", "details": "CHO RD-HGA16 TAAR1, Fluo-8 calcium fluorescence, antagonist; at 3 µM; stronger effect = higher value", "method_in_brief": "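System: RD-HGA16 CHO cells with stable hTAAR1 and Gα16 | Probe or stimulus: EC80 β-phenethylamine stimulus | Dosing: 3 µM, single point | Times: Dye loading 75 min at 37 °C, then 30 min room temperature | Measured by: Fluo-8 calcium-sensitive fluorescence | Read-out basis: % inhibition of agonist calcium response | Replicates: n of 1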", "values": [{"smiles": "OC(CNC1CCCCC1)c1ccccc1", "note": "(stereo not given)", "inhibition": "-11.8%"}, {"smiles": "COC(=O)N1C(c2ccccc2)C1c1ccccc1", "note": "(stereo not given)", "inhibition": "2.76%"}, {"smiles": "CC(Cc1ccccc1)NCCC(c1ccccc1)c1ccccc1", "note": "(stereo not given)", "inhibition": "45.6%"}, {"smiles": "Brc1ccc2c(c1)CNCc1cnnn1-2", "inhibition": "-22.5%"}, {"smiles": "CCC(C)NC1(c2ccccc2)CCCCC1", "note": "(stereo not given)", "inhibition": "-0.42%"}, {"smiles": "COC(=O)C1=C(c2ccccc2OCc2ccccc2)C[C@@H]2CC[C@H]1N2C(=O)NCc1ccc(OC)cc1", "inhibition": "56.6% (active)"}, {"smiles": "CCCCC(=O)N/N=C/c1c(O)n(CC)c(=S)n(CC)c1=O", "inhibition": "63.8% (active)"}, {"smiles": "Cc1cc(-c2ccc(N)c(C)c2)ccc1N", "inhibition": "6.17%"}, {"smiles": "CCCCCn1c(=O)c(C(=O)NCc2ccccn2)c(O)c2ccccc21", "inhibition": "9.96%"}, {"smiles": "CC[N+]1(C)CCCC(OC(=O)C(O)(c2ccccc2)c2ccccc2)C1", "note": "(stereo not given)", "inhibition": "-0.72%"}, {"smiles": "O=C1C2(Cl)C3(Cl)C4(Cl)C(Cl)(Cl)C5(Cl)C3(Cl)C1(Cl)C5(Cl)C24Cl", "note": "(stereo not given)", "inhibition": "64.1% (active)"}, {"smiles": "c1ccc(CCNC2CCCCCC2)cc1", "inhibition": "85.7% (active)"}, {"smiles": "CN(C)/C=C(\\C=[N+](C)C)c1[nH]ncc1[N+](=O)[O-]", "inhibition": "-2.16%"}, {"smiles": "COc1cc(OC)cc(C(=O)NCCN2CCC3(CC2)C(=O)NCN3c2ccccc2)c1", "inhibition": "-2.28%"}, {"smiles": "COC(=O)C1=C(c2ccc(F)cc2OCc2ccccc2)C[C@@H]2CC[C@H]1N2C(=O)NCc1ccc(C(C)(C)C)cc1", "inhibition": "12.1%"}, {"smiles": "COc1ccc2c(c1)[C@@]13CCCCC1[C@@H](C2)NCC3", "note": "(stereo not given in full)", "inhibition": "2.15%"}, {"smiles": "CSCCC(c1nnnn1C(C)(C)C)N1CCC(n2c(=O)[nH]c3ccccc32)CC1", "note": "(stereo not given)", "inhibition": "52.1% (active)"}, {"smiles": "Cc1cc(N2CCNC[C@@H]2C)ccc1N1CC[C@H](O)C1", "inhibition": "-25.4%"}, {"smiles": "COC(=O)C1=C(c2ccc(Cl)c(C(F)(F)F)c2)C[C@@H]2CC[C@H]1N2C(=O)NC1CC1", "inhibition": "36.7%"}, {"smiles": "O=C1NCN(c2ccccc2)C12CCN(C(c1cccs1)c1nnnn1C1CCCCC1)CC2", "note": "(stereo not given)", "inhibition": "8.02%"}, {"smiles": "c1cc2c(cc1CCNC1CCCCCC1)OCO2", "inhibition": "-6.33%"}, {"smiles": "CCC(=NCCc1ccccc1)c1c(O)n(C2CCCCC2)c(=O)[nH]c1=O", "inhibition": "60.3% (active)"}, {"smiles": "CCN(CC)C(=O)[C@@H]1C=C2c3cccc4[nH]c(Br)c(c34)C[C@H]2N(C)C1", "inhibition": "-12.3%"}, {"smiles": "CC(C)c1ccc(O)c(CN2CCN(c3ccccc3)CC2)c1", "inhibition": "-1.33%"}, {"smiles": "COC(=O)C1=C(c2ccc(-c3ccccc3)c(F)c2)C[C@@H]2CC[C@H]1N2C(=O)NCc1ccc(F)cc1", "inhibition": "-7.93%"}, {"smiles": "O=c1[nH]c(=O)n(-c2ccccc2)c(O)c1C=NC12CN3CN(CN(C3)C1)C2", "inhibition": "3.93%"}, {"smiles": "COc1ccc(-n2nnnc2C(c2cccc3ccccc23)N2CCC(n3c(=O)[nH]c4ccccc43)CC2)cc1", "note": "(stereo not given)", "inhibition": "40.3%"}, {"smiles": "CC(=O)Nc1ccc(C(=O)C(Cc2ccccc2)N(C)C)cc1", "note": "(stereo not given)", "inhibition": "-13.4%"}, {"smiles": "CCOC(=O)C1SC2(C(F)(F)C(F)F)CC1(O)c1c(c(OC)c3occc3c1OC)O2", "note": "(stereo not given)", "inhibition": "65.5% (active)"}, {"smiles": "COC1=CC=C2[C@H]3Cc4ccc(OC)c5c4[C@@]2(CCN3C)C1O5", "note": "(stereo not given in full)", "inhibition": "-0.15%"}, {"smiles": "c1ccc(CCN2CCC3(CC2)OCCO3)cc1", "inhibition": "-16.1%"}, {"smiles": "Oc1ccc2c3c1OC1[C@H](O)CC[C@@]4(O)[C@@H](C2)N(CC2CC2)CC[C@]314", "note": "(stereo not given in full)", "inhibition": "-34.9% and -15.5%"}, {"smiles": "O=c1[nH]c(=O)n(CCc2ccc(F)cc2)c(O)c1/C=N/N1CCCCC1", "inhibition": "-33.7%"}, {"smiles": "CN1CCC(OC(=O)c2cccc(F)c2)CC1", "inhibition": "-5.85%"}, {"smiles": "COc1cc(C(c2c(O)c3ccccc3oc2=O)c2c(C)n(C)n(-c3ccccc3)c2=O)ccc1O", "note": "(stereo not given)", "inhibition": "3.68%"}, {"smiles": "CC(C)(C)c1ccc(OC(=O)N2CCCCC2)cc1", "inhibition": "21.5%"}, {"smiles": "Clc1ccc([C@@H]2CC3CCC2N3)cn1", "note": "(stereo not given in full)", "inhibition": "-10.7%"}, {"smiles": "COC(=O)C1=C(c2ccc(OCc3ccccc3)cc2)C[C@@H]2CC[C@H]1N2C(=O)NCc1cccc(F)c1", "inhibition": "-9.38%"}, {"smiles": "COc1ccc(CN2CCN(c3ccccc3F)CC2)c(OC)c1", "inhibition": "-21.7%"}, {"smiles": "COc1ccccc1-n1c(O)c(C=NC2CC2)c(=O)[nH]c1=O", "inhibition": "5.89%"}, {"smiles": "Cc1cccc(NC(=O)OC2CN3CCC2CC3)c1", "note": "(stereo not given)", "inhibition": "-7.58%"}, {"smiles": "O=c1[nH]c2ccccc2n1C1CCN(C(c2ccccc2)c2nnnn2Cc2ccccc2)CC1", "note": "(stereo not given)", "inhibition": "52.2% (active)"}, {"smiles": "CCN(CC)C(=O)Oc1ccc(NC(=O)N2CCOCC2)cc1", "inhibition": "-5.87%"}, {"smiles": "CC12CCC3C(CCC4CC(=O)CCC43C)C1CC(=NO)C2=O", "note": "(stereo not given)", "inhibition": "-3.38%"}, {"smiles": "CSc1nc2ccc(C)cc2c(=O)n1-c1cccnc1", "inhibition": "-37.6%"}, {"smiles": "O=C1NC(=O)C(C/C=C/c2ccccc2)C(=O)N1", "inhibition": "9.88%"}, {"smiles": "COC(=O)C1=C(c2cccc(OCc3ccccc3)c2)C[C@@H]2CC[C@H]1N2C(=O)NCc1ccc(Br)cc1", "inhibition": "-0.83%"}, {"smiles": "O=c1[nH]c2ccccc2n1C1CCN(C(c2ccnc3ccccc23)c2nnnn2Cc2ccccc2)CC1", "note": "(stereo not given)", "inhibition": "54.6% (active)"}, {"smiles": "CC(Cc1ccccc1)NC=O", "note": "(stereo not given)", "inhibition": "74.1% (active)"}, {"smiles": "COC(=O)C1=C(c2ccc(F)cc2OCc2ccccc2)C[C@@H]2CC[C@H]1N2C(=O)NCc1ccc(OC)c(OC)c1", "inhibition": "60.1% (active)"}, {"smiles": "Cc1ccc(Cn2nnnc2CN2CCC(n3nnc4ccccc43)CC2)cc1", "inhibition": "-2.23%"}, {"smiles": "CS(=O)(=O)N1CCC2CCNC2C1", "note": "(stereo not given)", "inhibition": "-17.4%"}, {"smiles": "CC(=O)c1c(O)n(C2CCCCCC2)c(=O)[nH]c1=O", "inhibition": "-7.9%"}, {"smiles": "COC(=O)C1=C(c2ccc(F)cc2OCc2ccccc2)C[C@@H]2CC[C@H]1N2C(=O)NCc1ccc2[nH]ccc2c1", "inhibition": "29.6%"}, {"smiles": "CCCCC(=O)N/N=C/c1c(O)n(CCC2=CCCCC2)c(=O)[nH]c1=O", "inhibition": "-20.4%"}, {"smiles": "COC(=O)C1=C(c2ccc(F)cc2OCc2ccccc2)C[C@@H]2CC[C@H]1N2C(=O)NCc1ccc(Cl)cc1", "inhibition": "52.3% (active)"}, {"smiles": "CCCCCCN=C(CC)c1c(O)n(CCCC)c(=O)[nH]c1=O", "inhibition": "4.8%"}, {"smiles": "O=S(=O)(c1ccccc1)N1CCC2CCNC2C1", "note": "(stereo not given)", "inhibition": "-13.7%"}, {"smiles": "COC(=O)C1=C(c2ccc(OCc3ccccc3)cc2)C[C@@H]2CC[C@H]1N2C(=O)NCc1ccc(Cl)cc1", "inhibition": "-21.6%"}, {"smiles": "Cn1c(O)c(C=NCCCC(=O)O)c(=O)n(C)c1=O", "inhibition": "-5.57%"}]}]}
